Measurements from ChEMBL document CHEMBL1144902, “Discovery, characterization, and structure-activity relationships studies of proapoptotic polyphenols targeting B-cell lymphocyte/leukemia-2 proteins” (J Med Chem, 2003).

Assays:
HeLa = assay: Inhibitory concentration in HeLa cells; type: functional, cell-based; conditions: Homo sapiens
Procedure, shortened: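 HeLa viability assay. Low-passage HeLa (passage 10–20) treated with compounds at 0, 1, 3, 10 and 100 µM; viability read out. Values given as mean with standard deviation, n = 4.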

ZR-75-1 = assay: Inhibitory concentration in ZR-75-1 cells; type: functional, cell-based; conditions: Homo sapiens
Procedure, shortened: (§1)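 XTT viability: MCF7 grown in DMEM/10% FBS with 10^-10 M insulin, 1 mM pyruvate, glutamine; ZR75-1 in RPMI/10% FBS with HEPES, 1 mM pyruvate, glutamine. 1000 cells/well seeded in triplicate, compounds at final 0, 1, 10 and 100 µM for 3 days. Then XTT (1 mg/mL) with 0.025 mM PMS added for 4 h. OD450 read, blank wells subtracted.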

Bcl-2-like protein 1 = Bcl-2-like protein 1 (Homo sapiens, UniProt Q07817); assay: Inhibitory concentration against Bcl-xl
Sequence of Bcl-2-like protein 1 (Q07817 whole entry): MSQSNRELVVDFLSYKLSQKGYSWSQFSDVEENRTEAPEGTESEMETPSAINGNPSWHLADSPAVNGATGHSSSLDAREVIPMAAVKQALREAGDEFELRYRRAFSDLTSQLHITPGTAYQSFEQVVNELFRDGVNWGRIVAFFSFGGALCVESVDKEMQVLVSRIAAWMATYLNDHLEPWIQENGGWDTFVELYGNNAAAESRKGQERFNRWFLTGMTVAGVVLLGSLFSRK

MCF7S = assay: Inhibitory concentration in MCF-7 cells; type: functional, cell-based; conditions: Homo sapiens; procedure, shortened: as §1

SMILES | IC50 (HeLa) [µM] | IC50 (ZR-75-1) [µM] | IC50 (Bcl-2-like protein 1) [µM] | IC50 (MCF7S) [µM]
COc1c(O)cc2cccc(OC)c(=O)c2c1OC | > 100 |  |  | 
COc1cc2cccc(OC)c(=O)c2c(OC)c1OC | > 100 |  |  | 
CCOC(=O)c1cc(O)c(=O)c2cc(O)c(O)cc2c1 | 51.5 | 50 |  | 
COC(=O)c1cc(O)c(=O)c2cc(O)c(O)cc2c1 | 30 |  |  | 
O=C(O)c1cc(O)c(=O)c2cc(O)c(O)cc2c1 | 22.9 |  |  | 
Cc1cc2c(C(C)C)c(O)c(O)c(C=O)c2c(O)c1-c1c(C)cc2c(C(C)C)c(O)c(O)c(C=O)c2c1O [GOSSYPOL] |  | 8.4 | 0.5 | 13.2
O=c1c(O)cccc2cc(O)c(O)c(O)c12 [PURPUROGALLIN] | 6.5 |  |  | 
